# Screens (PubChem BioAssay)
# MrgX1 antagonist = human MrgX1 receptor antagonism, primary screen. AID 588676. MRGX1-HEK293 calcium flux, Fluo-4, BAM8-22 antagonism; hits give low values. B-score at 10 µM. 310,000 tested, 1.3% active;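 active means calcium-response B-score plate-corrected more than 3 library SD below zero, starting fluorescence within 5 deviations, no agonist response on first addition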;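 further: peak minus trough fluorescence over baseline after final BAM8-22 challenge near maximal dose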
# Target sequence (Q96LB2 whole entry, looked up): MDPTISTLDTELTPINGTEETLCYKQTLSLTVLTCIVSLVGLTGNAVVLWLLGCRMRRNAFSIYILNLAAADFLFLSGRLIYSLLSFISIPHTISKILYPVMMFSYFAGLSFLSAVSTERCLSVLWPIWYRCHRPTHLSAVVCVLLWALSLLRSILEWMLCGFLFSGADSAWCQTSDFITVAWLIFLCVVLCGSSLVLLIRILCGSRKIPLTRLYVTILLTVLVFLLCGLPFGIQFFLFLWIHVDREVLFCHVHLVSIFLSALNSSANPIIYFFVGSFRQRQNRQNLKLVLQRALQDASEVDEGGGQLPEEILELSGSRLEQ
# RGS4 act = potentiators or activators of RGS4; 310,000 tested, 0.92% active; B-score at 10 µM; AID 463111; HEK293 M3R/inducible RGS4, carbachol calcium flux Fluo4; hits give low values;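 active means B-score of the integrated calcium signal more than 4 SD below the library mean, with starting fluorescence not abnormally high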;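 further: negative B-score means reduced calcium response which marks RGS4 activation or potentiation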
#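 Material: M3R-expressing HEK293 line, RGS4 induced by doxycycline | Schedule: Overnight RGS4 induction, 30 min dye load 37 °C, 20 min compound RT | Measured by: Fluo4 fluorescence kinetic imaging of calcium | Read-out: Integrated calcium ratio converted to B score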
# RGS4 inh = inhibitors of human RGS4. HEK293 M3R/RGS4 inducible, Fluo-4 calcium flux; hits give high values; triggered by carbachol at its EC20. B-score at 10 µM. 310,000 tested, 0.45% active. P49798;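 active means B-score, a plate-corrected calcium signal, over three deviations above library mean, with baseline fluorescence within five deviations of library mean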;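 further: RGS4 expression induced by doxycycline in cells with stable M3 receptor; B-score is computed from the integrated fluorescence ratio over baseline after carbachol; higher B-score means a larger calcium signal and so more RGS4 inhibition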
# Target sequence (P49798 whole entry, looked up): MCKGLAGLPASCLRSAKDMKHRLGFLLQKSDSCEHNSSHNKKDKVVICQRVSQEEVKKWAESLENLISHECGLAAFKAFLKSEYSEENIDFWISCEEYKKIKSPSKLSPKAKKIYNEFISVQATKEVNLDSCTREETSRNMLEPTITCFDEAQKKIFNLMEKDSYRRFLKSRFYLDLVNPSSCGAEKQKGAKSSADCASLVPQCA
# MrgX1 agonist = agonists of human MrgX1 receptor. Q96LB2. MrgX1-HEK293 cells, Fluo-4 calcium fluorescence, agonist mode; hits give high values. B-score at 10 µM. 310,000 tested, 0.44% active. AID 588627;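 active means calcium response B-score plate-corrected fluorescence ratio at least 3 library SD, with starting fluorescence B-score inside 5 SD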
#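 Test system: Stable human MrgX1 HEK293 cell line | Schedule: Overnight plating before 1 h dye loading | Read-out basis: Baseline-normalised fluorescence change ratio, B-scored | Detection: Kinetic calcium dye fluorescence, Fluo-4 NW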
# MrgX1 allo act = human MrgX1 positive allosteric modulation, primary screen. Q96LB2. 310,000 tested, 0.63% active. B-score at 10 µM. AID 588675. MrgX1-HEK293, Fluo-4 calcium flux, FDSS; hits give high values;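 active means plate-corrected calcium response at least 3 library SD above typical, normal starting fluorescence, not activating the receptor alone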;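 further: compound read alongside a low EC10 to EC30 dose of BAM8-22 agonist; peak minus trough fluorescence over baseline measured at the second addition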
# RGS4 block valid = RGS4 inhibitor validation; shares compounds with RGS4 inh; HEK293 M3R/RGS4, carbachol calcium Fluo-4 fluorescence; carbachol added at its EC20; 0 = buffer wells, 100 = carbachol control; calcium response, % at 10 µM; 1,700 tested, 65% active; AID 492999;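 active means duplicate-averaged calcium response above the buffer-only control mean plus 5 SD of those controls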;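 further: integrated fluorescence ratio F max minus min over baseline F0; higher response in RGS4-induced cells means RGS4 inhibition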
# M3R Ca ctr = counter-screen for RGS4 inhibitors: effect in non-induced cells; activity (percent), % at 10 µM; shares compounds with RGS4 inh; AID 493000; HEK293 M3R non-induced, carbachol calcium Fluo-4; submaximal (EC20) carbachol stimulus; buffer wells 0%, carbachol control wells 100%; 1,900 tested, 20% active; call rule not given here;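 further: RGS4 induction absent so cells express M3R without RGS4; higher means more calcium signal and flags a non-specific hit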
# RGS4 inh ctr2 = second counter-screen for RGS4 inhibitors: non-induced cells without carbachol. HEK293 M3R/RGS4 non-induced, Fluo-4 calcium, no carbachol; normalised: buffer wells 0%, carbachol wells 100%. AID 493001. 1,900 tested, 22% active. calcium response (agonist-mode artifact), % at 10 µM. shares compounds with RGS4 inh;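 active means duplicate-averaged calcium rise in uninduced cells above buffer wells' mean plus 5 SD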
# Starred values were filed as active, the others as inactive; i = inactive; nt = not tested or not shown. Rows were chosen to be rich in hits. Some 3.5% of all compounds tested hit in one or more screens of this group.
SMILES,MrgX1 antagonist,RGS4 act,RGS4 inh,MrgX1 agonist,MrgX1 allo act,RGS4 block valid,M3R Ca ctr,RGS4 inh ctr2
C/C(=N\NC(=O)c1c(Cl)cnn1C)c1ccc(NC(=O)c2ccncc2)cc1,i,i,9.6*,i,i,i,i,i
O=C1Nc2ccccc2/C1=C\C(=O)c1ccccc1,i,i,i,i,i,nt,nt,nt
COc1cc(/C=C/C(=O)c2ccc(C)cc2)ccc1OCC#N,i,i,i,i,i,i,32%*,i
COC(=O)C1=CN(C2CC2)C=C(C(=O)OC)C1c1ccc(C(=O)OC)cc1,i,i,i,i,i,nt,nt,nt
OCCn1c(C(F)(F)F)nc2ccccc21,i,i,i,i,i,nt,nt,nt
Cc1ccc2c(c1)/C(=N/OC(=O)c1ccc(F)cc1)CCS2,i,i,i,i,i,nt,nt,nt
Cc1ccc(S(=O)(=O)N2CCCOC2CNC(=O)C(=O)NC2CCCCC2)cc1 (configuration not stated),i,i,i,i,i,i,i,i
Cc1ccc(SCc2[nH]nc3c2C2(C(=O)Nc4ccc(F)cc42)C(C#N)=C(N)O3)cc1 (configuration not stated),i,i,i,i,i,nt,i,i
CC(C)(C)c1ccc(C(=O)NCCC(=O)NCc2cccs2)cc1,i,i,i,i,i,nt,nt,nt
CCOC(=O)Cn1nc(-c2ccc(F)cc2)oc1=O,i,i,i,i,i,nt,nt,nt
CCOC(=O)[C@@H]1[C@H]2COc3cc(OC)ccc3[C@@H]2N2C(=O)N(c3ccc(Cl)cc3)C(=O)[C@]12C,i,i,i,i,i,i,i,i
Oc1ccc(/C=N/Nc2ccc(C(F)(F)F)cn2)cc1,i,i,i,i,i,nt,i,i
CC(C)C(=O)N1CCN(c2nc(-c3ccc(Cl)cc3)cs2)CC1,i,i,5.5*,i,i,18%*,i,i
COc1ccc2[nH]c(C(=O)N3CCC(Cc4ccccc4)CC3)cc2c1,i,i,i,i,i,nt,nt,nt
O=C(OCn1ncc(Br)c(Br)c1=O)c1ccc(F)cc1,i,i,13*,i,i,24%*,i,i
O=C(Nc1nc(-c2ccc(Cl)s2)cs1)c1ccco1,i,i,6.5*,i,i,14%*,i,i
Cc1ccc(N2C(=O)/C(=C\c3ccc(C(C)C)cc3)N=C2SC2CCOC2=O)cc1 (configuration not stated),i,i,i,i,i,nt,nt,nt
O=c1[nH]c(/C=C/c2ccccc2Cl)c([N+](=O)[O-])c(=O)[nH]1,i,i,10*,i,i,44%*,42%*,i
Nc1cc(Cl)ccc1Oc1ccc2ccccc2c1,i,i,i,i,i,nt,nt,nt
Cc1ccccc1CC(=O)Nc1cccnc1,i,i,i,i,i,nt,nt,nt
Cc1cc2oc(=O)cc(CN3CCN(Cc4ccc5c(c4)OCO5)CC3)c2cc1C,i,i,i,i,i,nt,nt,nt
CCOC(=O)[C@@H]1[C@H]2COc3cc(OC)ccc3[C@@H]2N2C(=O)N(c3cccc(Cl)c3)C(=O)[C@@]12C,i,i,i,i,i,i,i,i
COc1cc(C(C(=O)NC2CCCCC2)N(C(=O)Cc2c[nH]c3ccccc23)c2ccc(C)cc2)cc(OC)c1OC (configuration not stated),i,i,i,i,i,i,i,i
CC(=O)Oc1cc2c(cc1Cl)C1(CC(c3ccccc3Cl)O2)CC(C)(C)NC(=S)N1 (configuration not stated),i,i,5*,i,i,9.0%*,i,i
N#Cc1c(NC(=O)CSc2ncn[nH]2)sc2c1CCCC2,i,i,5.1*,i,i,8.5%*,i,i
SMILES,MrgX1 antagonist,RGS4 act,RGS4 inh,MrgX1 agonist,MrgX1 allo act,RGS4 block valid,M3R Ca ctr,RGS4 inh ctr2
CN(Cc1ccc(F)cc1)S(=O)(=O)c1nnc(NC(=O)c2ccccc2Br)s1,i,i,i,i,i,nt,nt,nt
CN(CC(=O)Nc1ccc(Cl)c(C(F)(F)F)c1)C(=O)Cc1c[nH]c2ccccc12,i,i,5.9*,i,i,18%*,i,i
COCCSc1ccccc1C(=O)Nc1cc([N+](=O)[O-])ccc1OC,i,i,i,i,i,nt,nt,nt
Cc1ccc(-c2ccc(C(=O)NCc3ccccc3)o2)c2ccccc12,i,i,7*,i,i,i,i,i
Cc1cccc(S(=O)(=O)C(C#N)c2nc3ccccc3nc2N2CCOCC2)c1 (configuration not stated),i,i,i,i,i,nt,nt,nt
O=C1NC(=Nc2ccccc2Cl)S/C1=C\c1cccc([N+](=O)[O-])c1O,i,i,i,i,i,i,i,i
CC1(C)CC(=O)C(=Cc2cn(-c3ccccc3)nc2-c2ccccc2)C(=O)C1,i,i,i,i,i,i,i,i
CCOC(=O)[C@@H]1[C@H]2COc3cc(OC)ccc3[C@H]2N2C(=O)N(c3cccc(Cl)c3)C(=O)[C@]12C,i,i,i,i,i,i,i,i
O=c1c(C/C=C/c2ccccc2)c(O)ccn1CCc1c[nH]c2ccccc12,i,i,5.7*,i,i,12%*,30%*,i
CCN(CC)c1ccc(N2C(=O)/C(=C\c3cccnc3)SC2=S)cc1,i,i,7.3*,i,i,i,i,i
CN(C)/C=C/C(=O)c1ccc(N2CCN(c3ncc(C(F)(F)F)cc3Cl)CC2)cc1,i,i,i,i,i,nt,nt,nt
Cc1ccc(NCC(=O)N/N=C/c2cc(O)ccc2[N+](=O)[O-])cc1,i,i,5.2*,i,i,i,i,i
Cc1ccccc1N(CC(=O)NCc1ccco1)C(=O)CNS(=O)(=O)c1ccc(F)cc1,i,i,i,i,i,i,i,i
COc1ccc(C2=NN(CN3C(=O)C(=O)c4ccccc43)C(c3ccc(OC)cc3)C2)cc1 (configuration not stated),i,i,i,i,i,nt,35%*,i
